The sample as a whole holds a higher share of hits than the screen did.
A1 apoptosis 2 = compounds inhibiting A1, read as caspase activation. AID 2465. MEF A1-2A-BIM cells, caspase-Glo luminescence, 3 h; percent of clofoctol response, DMSO zero. caspase activation, % (no concentration beside the values). 24,000 tested, under 10 active; in the data active = caspase activation above about 5.9%; inconclusive = no clear call, values can overlap the other calls; inactive = below about 2.2%
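Material: mouse embryonic fibroblasts co-expressing A1 and BIM (A1-2A-BIM), primed for A1 dependence / Quantity: 2500 cells/well / Buffer or medium: RPMI-1640 growth medium with 10% FBS / Doses: 50 nL compound per well, pinned / Schedule: 3 h compound exposure at 37 °C / Signal: Caspase-Glo luminescence (DEVD substrate) / Measure: Caspase-3/7 activation, seen as rise in luminescence signal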
INS-1E rescue = preserves ATP levels in cytokine-treated INS-1E cells; INS-1E cytokine-induced death, ATP luminescence, 48 h; normalised: neutral wells 0, positive control 100; protection from cytokine-induced ATP loss, % at 10 µM; 0.1% of 20,000 active; AID 488910;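 active = mean replicate protection from cytokine-induced ATP loss at least 50% and at least 75% of replicates each reaching 50%; inconclusive = meets only one of the two criteria, mean or replicate share; inactive = fails both the mean and replicate share criteria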
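Assay system: INS-1E rat cells / Quantity: 8000 cells per well / Medium: RPMI without phenol red, 5% FBS / Probe or stimulus: three-cytokine cocktail (IFN-γ, TNF-α, IL-1β) / Dosing: one compound concentration, pin transfer / Timing: 48 h co-treatment, 10 min post-lysis read / Technique: CellTiter-Glo luminescence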
T cruzi HTS = inhibitors of intracellular Trypanosoma cruzi | intracellular Trypanosoma cruzi in host cells, plate reader | activity score (inhibition), % at 5.01 µM | 4.9% of 22,000 active; in the data active = activity score above about 55%; inconclusive = no clear call, values can overlap the other calls;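 also: parasites and compound incubated about four days before reading; 0% = median of neutral control wells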
An asterisk follows results filed as active; ? = inconclusive; . = no result shown.

SMILES	A1 apoptosis 2	INS-1E rescue	T cruzi HTS
C[C@H]1CN([C@@H](C)CO)C(=O)c2cccc(NC(=O)c3ccc(-c4nccs4)cc3)c2O[C@@H]1CN(C)Cc1ccc(-c2ccccc2)cc1	-1	-29	70*
C[C@H]1CN([C@@H](C)CO)C(=O)c2cccc(NC(=O)c3ccncc3)c2O[C@@H]1CN(C)Cc1ccc(Oc2ccccc2)cc1	-1	-14	78*
C[C@@H]1CCCCO[C@H](CN(C)Cc2ccc(Cl)c(Cl)c2)[C@@H](C)CN([C@H](C)CO)C(=O)c2cc(NC(=O)Nc3cccc4ccccc34)ccc2O1	1	-17	62*
C[C@@H]1CCCCO[C@@H](CN(C)Cc2ccc(Cl)c(Cl)c2)[C@@H](C)CN([C@H](C)CO)C(=O)c2cc(NS(=O)(=O)c3ccc(Cl)cc3)ccc2O1	-2	-13	72*
O=S(=O)(NC1CCN(Cc2cccc(OCCO)c2)CC1)c1ccc(Cl)cc1	0	.	.
COCCOC(=O)N1C(=O)[C@@]2(c3cc(C#CC4=CCCCC4)ccc31)[C@H](c1ccc(O)cc1)N1[C@H](c3ccccc3)[C@H](c3ccccc3)OC(=O)[C@H]1[C@@H]2C(=O)NC[C@H](O)c1ccccc1	0	.	.
C[C@H]1CCCCO[C@H](CN(C)Cc2ccc3c(c2)OCO3)[C@@H](C)CN([C@@H](C)CO)C(=O)c2cc(NC(=O)Nc3ccc4c(c3)OCO4)ccc2O1	1	.	.
C[C@H]1CN([C@@H](C)CO)C(=O)Cc2cc(NS(=O)(=O)c3cccs3)ccc2O[C@H]1CN(C)Cc1ccc(-c2ccccc2)cc1	.	-35	57*
C[C@H]1CN([C@@H](C)CO)C(=O)Cc2cc(NC(=O)Nc3ccc4c(c3)OCO4)ccc2O[C@@H]1CN(C)Cc1ccccc1	.	3	5
CCOc1cccc(/C=N/NC(=O)c2ccccc2O)c1OCC	-1	-12	-19
CC(C)(C)OC(=O)N1CCC[C@H]1/C=N/NC(=O)CCCCCC(=O)NO	1	.	.
Cc1ccc(S(=O)(=O)Nc2ccc3c(c2)CC(=O)N([C@@H](C)CO)C[C@H](C)[C@@H](CN(C)Cc2ccc(C(F)(F)F)cc2)O3)cc1	.	0	62*
C[C@@H]1CN([C@H](C)CO)C(=O)c2cc(NS(=O)(=O)c3ccc(F)cc3)ccc2O[C@H]1CN(C)Cc1ccc(Cl)c(Cl)c1	.	-11	7
COc1ccc(CN(C)C[C@@H]2OCCCC[C@H](C)Oc3ccc(NC(=O)Nc4ccc(C(F)(F)F)cc4)cc3C(=O)N([C@@H](C)CO)C[C@H]2C)cc1	1	.	.
C[C@H]1CN([C@@H](C)CO)C(=O)c2cccc(NC(=O)C3CCCCC3)c2O[C@H]1CN(C)Cc1ccc(C(=O)Nc2ccccc2N)cc1	.	3	66*
C[C@H]1CN([C@@H](C)CO)C(=O)Cc2cc(NC(=O)NC3CCCCC3)ccc2O[C@H]1CN(C)Cc1ccc(-c2ccccc2)cc1	.	-35	67*
O=C(CCCCC(=O)N/N=C/c1ccc(O)cc1)NO	.	1	-8
C[C@H](CO)N1C[C@H](C)[C@H](CN(C)S(=O)(=O)c2cccc(F)c2)Oc2ncc(C#Cc3ccccc3)cc2C1=O	0	.	51
O=C(N/N=C/[C@H](O)[C@H](O)[C@@H](O)[C@@H](O)CO)c1ccccc1O	0	-6	-8
Cc1ccc(S(=O)(=O)N(C)C[C@H]2Oc3ccc(NS(=O)(=O)c4ccc(Cl)cc4)cc3CC(=O)N([C@H](C)CO)C[C@H]2C)cc1	-1	-19	78*
C[C@@H]1CN([C@@H](C)CO)C(=O)c2cccc(NC(=O)C3CC3)c2O[C@@H]1CN(C)Cc1ccc(C(=O)Nc2ccccc2N)cc1	.	59*	26
C[C@@H]1CCCCO[C@H](CN(C)S(=O)(=O)c2cccs2)[C@@H](C)CN([C@H](C)CO)C(=O)c2cc(NC(=O)Nc3ccc(C(F)(F)F)cc3)ccc2O1	.	-15	62*
C[C@@H]1CN([C@@H](C)CO)C(=O)c2cccc(NC(=O)c3ccncc3)c2O[C@H]1CN(C)Cc1ccc(Oc2ccccc2)cc1	0	-7	80*
C[C@@H]1CN([C@H](C)CO)C(=O)c2cccc(NC(=O)Nc3ccc(C(F)(F)F)cc3)c2O[C@H]1CN(C)Cc1ccc(Oc2ccccc2)cc1	-1	-4	42
C[C@@H]1CCCCO[C@@H](CN(C)Cc2ccc(Cl)c(Cl)c2)[C@H](C)CN([C@H](C)CO)C(=O)c2cc(NC(=O)Cc3ccccc3)ccc2O1	0	.	.
SMILES	A1 apoptosis 2	INS-1E rescue	T cruzi HTS
COC(=O)CCCCCCC(=O)N/N=C/[C@H](O)[C@@H](O)[C@@H](O)[C@H](O)CO	0	9	-13
C[C@H]1CN([C@@H](C)CO)C(=O)c2cccc(NC(=O)Nc3ccc(C(F)(F)F)cc3)c2O[C@H]1CN(C)Cc1ccc(Oc2ccccc2)cc1	-2	-77	69*
COc1ccc([C@H]2C[C@H]3C(I)=CC2C(=O)[C@]32CO2)cc1OC	0	.	.
Cc1nnc(Sc2ccc(/C=N/NC(=O)CCCCCCC(=O)NO)o2)n1C	1	.	.
C[C@H]1CN([C@@H](C)CO)C(=O)Cc2cc(NC(=O)Nc3ccc(F)cc3)ccc2O[C@H]1CN(C)Cc1ccc2c(c1)OCO2	.	-2	3
C[C@@H]1CCCCO[C@H](CN(C)C(=O)Nc2ccc(C(F)(F)F)cc2)[C@H](C)CN([C@@H](C)CO)C(=O)c2cc(NC(=O)Nc3ccc4c(c3)OCO4)ccc2O1	-1	.	.
C[C@H]1CN([C@@H](C)CO)C(=O)c2cccc(NS(=O)(=O)c3ccc(F)cc3)c2O[C@H]1CN(C)Cc1ccc(C(=O)Nc2ccccc2N)cc1	0	-18	60*
COc1ccc(NC(=O)Nc2cccc3c2O[C@@H](CN(C)Cc2ccc(C(=O)Nc4ccccc4N)cc2)[C@@H](C)CN([C@@H](C)CO)C3=O)cc1	-1	-23	39
C[C@@H]1CCCCO[C@@H](CN(C)Cc2ccc(C(F)(F)F)cc2)[C@@H](C)CN([C@H](C)CO)C(=O)c2cc(NC(=O)NC3CCCCC3)ccc2O1	0	-22	65*
C[C@H](CO)N1C[C@H](C)[C@H](CN(C)Cc2ccc(C(F)(F)F)cc2)Oc2c(NC(=O)C3CCCCC3)cccc2C1=O	.	-28	2
COc1ccc(NC(=O)Nc2ccc3c(c2)CC(=O)N([C@@H](C)CO)C[C@H](C)[C@H](CN(C)Cc2ccc(C(=O)Nc4ccccc4N)cc2)O3)cc1	-1	4	45
Cc1ccc(S(=O)(=O)Nc2ccc3c(c2)CC(=O)N([C@H](C)CO)C[C@H](C)[C@@H](CN(C)S(=O)(=O)c2ccc(Cl)cc2)O3)cc1	0	.	.
Cc1noc(C)c1S(=O)(=O)Nc1ccc2c(c1)CC(=O)N([C@@H](C)CO)C[C@@H](C)[C@@H](CN(C)Cc1ccc(C(F)(F)F)cc1)O2	-1	-10	34
C[C@H]1CN([C@@H](C)CO)C(=O)c2cc(NC(=O)CCCN(C)C)ccc2O[C@H]1CN(C)C(=O)Nc1ccccc1	1	.	.
C[C@@H]1CN([C@@H](C)CO)C(=O)c2cccc(NC(=O)c3cnccn3)c2O[C@H]1CN(C)Cc1ccc(Oc2ccccc2)cc1	.	-30	33
C[C@@H]1CN([C@@H](C)CO)C(=O)c2cc(NS(=O)(=O)c3ccc(Cl)cc3)ccc2O[C@@H]1CN(C)Cc1ccc(C(F)(F)F)cc1	-1	-31	84*
C[C@@H]1CN([C@@H](C)CO)C(=O)c2cccc(NC(=O)Nc3ccc(C(F)(F)F)cc3)c2O[C@H]1CN(C)Cc1ccc(Oc2ccccc2)cc1	-1	-55	52
Cc1ccc(S(=O)(=O)Nc2ccc3c(c2)C(=O)N([C@H](C)CO)C[C@H](C)[C@@H](CN(C)C(=O)Nc2ccc(C(F)(F)F)cc2)OCCCC[C@@H](C)O3)cc1	0	-16	75*
O=C(CCCCCCC(=O)Nc1ccccc1O)N/N=C/c1c(O)ccc2ccccc12	.	7	38

Bioassay records from PubChem BioAssay.
